Experimental data published in PubChem BioAssay AID463104 (Sanford-Burnham Center for Chemical Genomics, 2010).
About 1,100 (0.33%) of roughly 330,000 compounds were called active.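 Rule for the calls: active = versus positive control, 20 µM dose yields 30% or more activation; inactive = the rest.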 This excerpt belongs to a sample that is enriched for actives.

Assay: IRE1-XBP1 pathway stimulators – cell-based, CHO-XBP1 luciferase reporter, luminescence, uHTS, primary screen (AID 463104);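 note: 100% = tunicamycin at 10 µg/mL and 0% = DMSO only wells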
Conditions: IRE1-XBP1 UPR activation, at 20 µM, active compounds read high, percent of tunicamycin response, DMSO as zero
Method in brief: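 Assay system: IRE1-XBP1 luciferase reporter CHO line. Input: 1000 cells/well. Buffer or medium: F12 with 10% serum. Doses: 20 µM, 1% DMSO. Times: overnight seeding at 37 °C, 6 h compound treatment at 37 °C. Technique: Steady-Glo luciferase glow luminescence, 10 min after reagent addition.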

activation, inactive:
Cc1ccc(C(=O)N/C(=C/c2ccc(-c3cccc([N+](=O)[O-])c3)o2)C(=O)NCCCN(C)C)cc1 0.17%, Cc1ccc(N2C(=O)CC(Nc3cccc4ccccc34)C2=O)cc1 (stereo not given) -0.83%, CCn1c(SCC(=O)NNC(=O)c2ccc(OC)cc2)nnc1C(C)C -2.62%, O=C(NCC(=O)N1CCN(c2ncc(C(F)(F)F)cc2Cl)CC1)c1ccc(Br)o1 -1.88%, CCCNC(=O)CCn1nc(-c2ccccc2)c2ccccc2c1=O 1.25%, Cc1ccnc2nc(C(=O)Nc3nnc(-c4ccccc4)o3)nn12 2.49%, Cc1cc(NC(=O)Nc2c[nH]c(=O)[nH]c2=O)ccc1Br -0.89%, O=c1c2ccccc2nc2n1C(CSCc1cccc(C(F)(F)F)c1)CS2 (stereo not given) -4.03%, CCN(CC)CCn1c(/N=C/c2cc(Br)ccc2O)nc2ccccc21 -2.54%, Cc1ccc(OCC(=O)Nc2ccc(NC(=O)c3cccs3)cc2)c(C)c1 10.1%, Nc1ccc(S(=O)(=O)Nc2nccc(/C=C/c3ccc(Br)s3)n2)cc1 -1.07%, COc1ccc(-c2c(NC(=O)c3ccco3)oc3ccc(Cl)cc3c2=O)cc1 -2.76%, Cc1ccc(CS(=O)(=O)CCC(=O)NCc2ccc(F)cc2)cc1 -1.62%, O=C(N/C(=C/c1ccc(Cl)cc1)C(=O)N1CCCCC1)c1ccco1 -3.57%, CC(=O)Nc1ccc(CC#N)cc1 -1.91%, CSc1nc2c(c(=O)[nH]1)C(c1cccc(Cl)c1Cl)CC(=O)N2 (stereo not given) -1.96%, CCOC(=O)/C=C/CN(C(=O)OC(C)(C)C)S(=O)(=O)N1CC=CC1 -0.55%, CCCC(=O)Nc1ccc(C(=O)N/N=C/c2ccc[nH]2)cc1 -1.43%, CNC(=S)N/N=C/c1cn(Cc2ccc(C)cc2)c2ccccc12 -0.8%, Clc1ccc(CSc2nnc([C@@H]3CCCN3)o2)cc1 0.7%, O=C(COC(=O)c1ccccn1)Nc1cccc2ccccc12 -3.78%, N#Cc1cc([N+](=O)[O-])ccc1Oc1cccc(/C=N/NC(=O)c2ccc(Cl)cc2)c1 -0.61%, CCC1CCC/C1=N\NC(=O)c1ccc(Cl)cc1 (stereo not given) 2.16%, COc1ccccc1C(=O)NCCC(=O)NCC(c1ccco1)N1CCCCC1 (stereo not given) -0.9%, CCOC(=O)c1c(NC(=O)c2ccc(S(=O)(=O)N(C)CC3CCCO3)cc2)sc2c1CC(C)(C)NC2(C)C (stereo not given) -6.05%, CCCCC(O)(CCCC)C(=O)NN(C(=O)CCl)c1ccccc1 -0.49%, CSc1ccccc1NC(=O)C(C)N1C(=O)c2ccccc2S1(=O)=O (stereo not given) 0.16%, COc1ccc(C(=O)COC(=O)CNC(=O)c2cccs2)cc1Br 0.35%, CN1CCN(CCCNC(=O)c2ccc(/C=C3\Oc4ccccc4N(Cc4ccc(Cl)cc4)C3=O)cc2)CC1 13.7%, COc1ccc(C(C)(C)C)cc1NC(=O)CCN1C(=O)C2CCCCC2C1=O (stereo not given) 0.21%, CC1CCN(Cc2nc3c(c(=O)n(C)c(=O)n3C)n2CCc2ccccc2)CC1 -0.91%, O=C(Nc1ccc2nc3n(c(=O)c2c1)CCCC3)c1ccc(Cl)nc1 2.35%, O=C(NC1CC1)c1ccc(-c2ccccc2)cc1 0.87%, CC(C)c1nccn1S(=O)(=O)c1cc([N+](=O)[O-])ccc1Cl 0.9%, CC(C)(C)n1nc(Cc2cccc3ccccc23)c(C#N)c1N 3.6%, COc1ccc(C)cc1N(C)C(=O)c1coc(=O)c2ccccc12 2.41%, COCCCNC(=O)[C@H]1N2C(=O)c3ccccc3C2SC1(C)C (stereo not given in full) 5.98%, CCOC(=O)/C=C/c1ccc(C(F)(F)F)cc1S(=O)(=O)NC(C)(C)C 3.87%, CCOC(=O)N1CCN(CC(=O)n2c(C)c(C)c3ccccc32)CC1 1.59%, O=C(O)CCC(=O)NCc1ccc(C(=O)O)cc1 -0.32%, CS(=O)(=O)N(CC(=O)N/N=C/c1ccccn1)c1ccc(Oc2ccccc2)cc1 1.21%, Cc1ccc(OCC(=O)Nc2ccc3oc(=O)ccc3c2)cc1C -0.41%, Cn1c2ccccc2c2c(C(=O)N3CCN(c4ccc(F)cc4)CC3)cn(C3CCCC3)c(=O)c21 6.07%, C=CC[C@@H](CC(=O)N[C@@H](CO)Cc1ccccc1)C(=O)NCCOC(=O)[C@@H](CC=C)CC(=O)OC(C)(C)C -2.2%, CCCc1cc(=O)[nH]c2nnc(SCC(=O)Nc3nnc(SCC)s3)n12 -0.61%, COc1cc(NC(=O)CSc2nnc3ccc(-c4ccncc4)nn23)cc(OC)c1 4.51%, COc1ccc(NC(=O)c2nc(-n3nc(C)cc3C)ccc2Cl)cc1Cl -2.77%, CN(c1ccccc1)S(=O)(=O)c1cccc(NC(=O)Cc2ccc(Cl)cc2)c1 -1.79%, CCSc1nnc(-c2cc3c(s2)-c2ccccc2CC3)o1 3.74%, Cc1ccc(OCC(=O)Nc2ccc(C(=O)O)cc2NC(=O)COc2ccc(C)c(C)c2)cc1C -6.86%, O=c1c(Cl)c(NCc2ccc(F)cc2Cl)cnn1C12CC3CC(CC(C3)C1)C2 -1.62%, c1ccc2c(c1)C(=NC1CCCCC1)NC2=NC1CCCCC1 3.14%, N#Cc1ccc(Oc2ccc(C(F)(F)F)cc2NC(=O)c2ccc(F)cc2)cc1 0.22%, CC(C)(C)c1cc(P(=O)(c2ccccc2)c2ccccc2)ccc1O -1.41%, CC1CCCCC12NC(=O)N(CC(=O)N1CCN(c3ccccc3)CC1)C2=O (stereo not given) -1.08%, CSc1ncc(Sc2ccccc2)c(C(=O)O)n1 -3.45%, CC1(C)C=C2[C@H]3CC[C@@H]4[C@@]5(C)CCC(=O)C(C)(C)[C@@H]5CC[C@@]4(C)[C@]3(C)CC[C@@]2(C(=O)O)CC1 2.72%, Cc1ccc(SC(CC(=O)c2ccc(C(C)(C)C)cc2)C(=O)O)cc1 (stereo not given) 0.27%, COc1cccc(Cn2cc(/C=N/NC(=O)c3cc(O)cc(O)c3)c3ccccc32)c1 -0.87%, N#C/C(=C\c1ccc(O)c(O)c1)C(=O)NCc1ccccc1 21.5%, Nc1nc(Nc2ccccc2F)nc(NC2CCCCC2)c1[N+](=O)[O-] 11.1%

activation, active:
N#Cc1c(N)nc2c3c(sc(=N)c2c1N)NC(=O)CC3c1ccccc1Cl (stereo not given) 31.5%, COC(=O)Cc1csc(/N=C/c2c(O)n(-c3cccc(C(F)(F)F)c3)c(=O)c3ccccc23)n1 46.3%, CCc1nn(-c2cc(Oc3cccc4ccccc34)nc(-c3ccccc3)n2)c(N)c1C#N 79.6%, CCOC(=O)c1c(NC(=O)CNC2CCCc3ccccc32)sc(C(N)=O)c1C (stereo not given) 39.6%, O=C(C[C@H]1C/C=C\C[C@@H](NC(=O)OCC2c3ccccc3-c3ccccc32)C(=O)O[C@@H](c2ccccc2)CNC1=O)N[C@H](CO)Cc1ccccc1 100%, CCCCCC(=O)Nc1ccc(C(=O)N/N=C/c2ccc([N+](=O)[O-])cc2)cc1 82.5%, CCCc1nc2c(c(=O)c3ccccc3n2C)c(=O)n1C1CCCCCC1 32.4%, Oc1ccc(Br)cc1/C=N/Nc1ccccn1 88.3%, Cc1cccc(Nc2nc3c(S(=O)(=O)c4ccccc4)nnn3c3ccccc23)c1C 94%, CC(C)=CCCC1(C)C=Cc2c(ccc3c2[nH]c2cc(O)c(C)cc23)O1 (stereo not given) 46.1%, COc1ccc(Nc2cc(C)nc(-n3nc(C)cc3C)n2)cc1 121%, COC(=O)c1c(NC(=O)COc2ccc(Cl)cc2Cl)sc2c1CC(C)(C)NC2(C)C 74.2%, CCOC(=O)C1=C(O)/C(=C/c2ccc(OCC(=O)Nc3ccc(C)cc3)cc2)N=C1C 51.4%, Cc1nc2cc(NC(=O)CSc3nc4c(C)cccc4cc3C#N)ccc2s1 30.2%
